According to ChEMBL document CHEMBL1124262, “Cardiotonic agents. Synthesis and inotropic activity of a series of isoquinolin-3-ol derivatives” (J Med Chem, 1988):
Blank lines part the entries; values can stand above or below the compound they belong to.

Legend:
Canis familiaris [1] = assay: Change in heart rate of anaesthetized, open chest dogs following 0.875 mg/kg i.v. administration.; assay type: functional, Canis lupus familiaris; settings: route intravenous
Outline: (§1)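 Anesthetized open-chest dogs, one drug per animal. Compound is in DMF diluted to 10% in saline, or given as the HCl salt in saline. It is infused into the femoral vein by pump at 0.58-2.2 mL/min in 3-4 stepwise cumulative doses, each over 5 min after the prior peak. Readings are CF by right-ventricle strain gauge, dP/dtmax by Millar LV catheter, HR by cardiotachometer and MAP from femoral artery, as % change from predrug control.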

Canis familiaris [2] = assay: Change in left ventricular pressure of anaesthetized, open chest dogs following 0.875 mg/kg i.v. administration.; assay type: functional, Canis lupus familiaris, Heart left ventricle; settings: route intravenous; outline: as §1
Canis familiaris [3] = assay: Percent change in mean arterial blood pressure (MAP) in anesthetized open chest dogs iv administration at 0.8750 mg/kg; assay type: functional, Canis lupus familiaris; settings: dose 0.875 mg/kg; outline: as §1
Canis familiaris [4] = assay: Change in heart contractile force of anaesthetized, open chest dogs following 0.875 mg/kg i.v. administration.; assay type: functional, Canis lupus familiaris; settings: route intravenous; outline: as §1
Canis familiaris [5] = assay: Percent change in mean arterial blood pressure (MAP) in anesthetized open chest dogs iv administration at 0.875 mg/kg; assay type: functional, Canis lupus familiaris; outline: as §1
Canis familiaris [6] = assay: Percent change in left ventricular pressure (dP/dtmax) in anesthetized dog after iv administration at 1.875 mg/kg; assay type: functional, Canis lupus familiaris, Heart left ventricle; outline: as §1
Canis familiaris [7] = assay: Percent change in mean arterial blood pressure (MAP) in anesthetized open chest dogs iv administration at 1.875 mg/kg; assay type: functional, Canis lupus familiaris; outline: as §1
Canis familiaris [8] = assay: Percent change in heart rate (HR) in anesthetized open chest dogs after a iv dose of 1.875 mg/kg; assay type: functional, Canis lupus familiaris; outline: as §1
Canis familiaris [9] = assay: Percent increase in contractile force (CF) in anesthetized open-chest dogs iv administration of 1.875 mg/kg; assay type: functional, Canis lupus familiaris
Outline: (§2)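 Anesthetized open-chest dogs. After a right thoracotomy, contractile force was recorded by a Walton Brodie strain gauge sutured to the right ventricle at 100 g baseline tension. Compound was given iv by infusion pump into a femoral vein, one drug per animal, in three to four stepwise increasing doses. Each dose ran over 5 min, starting once the previous dose's effect peaked. Values are % increase over predrug control vs cumulative mg/kg dose.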

Canis familiaris [10] = assay: Percent change in heart rate (HR) in anesthetized open chest dogs after a iv dose of 1.75 mg/kg; assay type: functional, Canis lupus familiaris; outline: as §1
Canis familiaris [11] = assay: Percent change in left ventricular pressure (dP/dtmax) in anesthetized dog after iv administration at 1.75 mg/kg; assay type: functional, Canis lupus familiaris, Heart left ventricle; outline: as §1
Canis familiaris [12] = assay: Percent increase in contractile force (CF) in anesthetized open-chest dogs iv administration of 1.75 mg/kg; assay type: functional, Canis lupus familiaris; outline: as §2
Canis familiaris [13] = assay: Percent change in mean arterial blood pressure (MAP) in anesthetized open chest dogs iv administration at 1.75 mg/kg; assay type: functional, Canis lupus familiaris; outline: as §1
Canis familiaris [14] = assay: 50% increase in contractile force in one to three anesthetized dogs administered intravenously; assay type: functional; settings: Canis lupus familiaris, iv
Outline: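 Anesthetized dogs (one to three). Compound is infused iv in three to four stepwise increasing doses, each over 5 min once the previous effect has peaked. Contractile force is recorded with a Walton Brodie strain gauge on the right ventricle. The dose (μg/kg) giving a 50% rise over control CF is read from the dose-response curve, graphically (n < 3) or by linear regression (n ≥ 3).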

Phosphodiesterase 3 = Phosphodiesterase 3 (Homo sapiens, UniProt Q14432+Q13370); assay: Inhibition of phosphodiesterase fraction III in anesthetized open chest dogs; assay type: functional, Canis lupus familiaris; settings: target entry is the homologue from another species
Outline: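 Enzyme is dog heart PDE-III, the third DEAE-cellulose fraction eluted at 800 mM sodium acetate. Compounds are tested at 0.01–1000 μM with 0.25 μM cAMP containing [³H]cAMP, in 0.05 M Tris-HCl pH 7.4 with 5 mM MgCl2. The reaction is stopped by heat, then snake venom converts product to adenosine. [³H]adenosine is counted by scintillation after Dowex separation. IC50 comes from ≥2 determinations, each in duplicate.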

Canis familiaris [15] = assay: Percent change in mean arterial blood pressure (MAP) in anesthetized open chest dogs iv administration at 0.3750 mg/kg; assay type: functional, Canis lupus familiaris; settings: dose 0.375 mg/kg; outline: as §1
Canis familiaris [16] = assay: Percent change in left ventricular pressure (dP/dtmax) in anesthetized dog after iv administration at 0.375 mg/kg; assay type: functional, Canis lupus familiaris, Heart left ventricle; outline: as §1
Canis familiaris [17] = assay: Percent change in heart rate (HR) in anesthetized open chest dogs after a iv dose of 0.375 mg/kg; assay type: functional, Canis lupus familiaris; outline: as §1
Canis familiaris [18] = assay: Percent increase in contractile force (CF) in anesthetized open-chest dogs iv administration of 0.375 mg/kg; assay type: functional, Canis lupus familiaris; outline: as §2

Structure (SMILES): COC(=O)CCc1c(O)ncc2cc(OC)c(OC)cc12
Change (Canis familiaris [1]): 7%
Increase (Canis familiaris [2]): 24%
Change (Canis familiaris [3]): -4%
Increase (Canis familiaris [4]): 53%

Structure (SMILES): COc1ccc2cc(O)nc(C)c2c1OC
Change (Canis familiaris [1]): 10%
Increase (Canis familiaris [2]): 51%
Change (Canis familiaris [5]): -6%
Increase (Canis familiaris [4]): 62%

Structure (SMILES): COc1ccc2cc(O)nc(C)c2c1
Change (Canis familiaris [1]): 19%
Increase (Canis familiaris [2]): 87%
Change (Canis familiaris [3]): -18%
Increase (Canis familiaris [4]): 114%

Structure (SMILES): COC(=O)c1c(O)nc(C)c2cc(OC)c(OC)cc12
Increase (Canis familiaris [6]): 19%
Change (Canis familiaris [7]): -3%
Change (Canis familiaris [8]): 6%
Increase (Canis familiaris [9]): 39%

Structure (SMILES): Cc1nc(O)c(Cl)c2cc3c(cc12)OCO3
Increase (Canis familiaris [6]): 51%
Change (Canis familiaris [7]): -22%
Change (Canis familiaris [8]): 28%
Increase (Canis familiaris [9]): 88%

Structure (SMILES): COC(=O)CCc1c(O)ncc2cc3c(cc12)OCO3
Increase (Canis familiaris [6]): 28%
Change (Canis familiaris [7]): 0%
Change (Canis familiaris [8]): 6%
Increase (Canis familiaris [9]): 26%

Structure (SMILES): COc1cc2cc(O)nc(C)c2cc1OC
Change (Canis familiaris [10]): 25%
Increase (Canis familiaris [11]): 55%
Increase (Canis familiaris [12]): 100%
Change (Canis familiaris [13]): -32%

Structure (SMILES): CNC(=O)CCc1c(O)nc(C)c2cc(OC)c(OC)cc12
Change (Canis familiaris [7]): -5%
Increase (Canis familiaris [2]): 40%
Change (Canis familiaris [8]): 7%
Increase (Canis familiaris [9]): 62%

Structure (SMILES): CCOc1cc2cnc(O)cc2cc1OC
Increase (Canis familiaris [6]): 32%
Change (Canis familiaris [7]): 0%
Change (Canis familiaris [8]): 7%
Increase (Canis familiaris [9]): 34%

Structure (SMILES): CNC(=O)c1c(O)nc(C)c2cc(OC)c(OC)cc12
Increase (Canis familiaris [6]): 17%
Change (Canis familiaris [7]): 4%
Change (Canis familiaris [8]): 0%
Increase (Canis familiaris [9]): 2%

Structure (SMILES): CCOc1cc2cc(O)nc(C)c2cc1OCC
Change (Canis familiaris [1]): 15%
Increase (Canis familiaris [2]): 42%
Change (Canis familiaris [3]): -11%
Increase (Canis familiaris [4]): 84%

Structure (SMILES): COC(=O)CCc1c(O)nc(C)c2cc3c(cc12)OCO3
Change (Canis familiaris [1]): 38%
Increase (Canis familiaris [2]): 118%
Change (Canis familiaris [3]): -21%
Increase (Canis familiaris [4]): 131%

Structure (SMILES): COc1cc2c(C)nc(O)c(CCC(=O)OC(C)C)c2cc1OC
Increase (Canis familiaris [6]): 15%
Change (Canis familiaris [7]): -6%
Change (Canis familiaris [8]): 3%
Increase (Canis familiaris [9]): 22%

Structure (SMILES): COC(=O)CCc1c(O)nc(C)c2c(OC)c(OC)c(OC)cc12
Change (Canis familiaris [1]): 8%
Increase (Canis familiaris [2]): 20%
Change (Canis familiaris [3]): -4%
Increase (Canis familiaris [4]): 22%

Structure (SMILES): COc1cc2c(C)nc(O)c(CCC(=O)O)c2cc1OC
Increase (Canis familiaris [6]): 42%
Change (Canis familiaris [7]): -3%
Change (Canis familiaris [8]): 5%
Increase (Canis familiaris [9]): 75%

IC50 (Phosphodiesterase 3): 128 µM
Structure (SMILES): COc1cc2c(C)nc(O)c(C3CCCC3)c2cc1OC
ED50 (Canis familiaris [14]): 1.88 mg/kg
Increase (Canis familiaris [6]): 22%
Change (Canis familiaris [7]): 3%
Change (Canis familiaris [8]): 5%
Increase (Canis familiaris [9]): 46%

Structure (SMILES): COC(=O)CCc1c(O)nc(C(C)C)c2cc(OC)c(OC)cc12
Increase (Canis familiaris [6]): 17%
Change (Canis familiaris [7]): 3%
Change (Canis familiaris [8]): 7%
Increase (Canis familiaris [9]): 15%

Structure (SMILES): COc1ccc2[nH]c(=O)nc(C)c2c1OC [BEMARINONE]
Change (Canis familiaris [15]): -6%
Increase (Canis familiaris [16]): 30%
Change (Canis familiaris [17]): 11%
Increase (Canis familiaris [18]): 71%
